Results reported in ChEMBL document CHEMBL1152946, “6-Amino-2-mercapto-3H-pyrimidin-4-one derivatives as new candidates for the antagonism at the P2Y12 receptors” (Bioorg Med Chem, 2009).

What was measured:
[1] = Antiplatelet activity against 10^-6 M ADP-induced human platelet aggregation at 100 uM by light transmission aggregometry; format: functional
Procedure, shortened: (§1)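 Platelet-rich plasma came from healthy volunteers' blood collected in sodium citrate (9:1) and spun at 150g, 21 °C for 10 min. Samples were prewarmed to 37 °C with compound (10^-4 M) or vehicle, then ADP was added (final 10^-5 or 10^-6 M). Shape change and aggregation were followed by light transmission for 3 min. Results are % of vehicle aggregation, mean of at least 2 experiments.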

[2] = Antiplatelet activity against 10^-5 M ADP-induced human platelet aggregation at 100 uM by light transmission aggregometry; format: functional; procedure, shortened: as §1
[3] = molecular target: Adenosine receptor A2b (Homo sapiens) (UniProt P29275); assay: Antagonist activity at human adenosine A2b receptor expressed in CHO cells expressed in inhibition of cAMP level; set-up: concentration or dose not given beside the values; conditions: concentration not given here
[4] = molecular target: T1, Adenosine receptor A3 (Homo sapiens) (UniProt P0DMS8); assay: Displacement of [3H]ABMECA from human adenosine A3 receptor expressed in CHO cells at 10 uM; format: cell-based; conditions: in the assay text read “[125I]ABMECA” for “[3H]ABMECA”
T1 sequence (whole entry): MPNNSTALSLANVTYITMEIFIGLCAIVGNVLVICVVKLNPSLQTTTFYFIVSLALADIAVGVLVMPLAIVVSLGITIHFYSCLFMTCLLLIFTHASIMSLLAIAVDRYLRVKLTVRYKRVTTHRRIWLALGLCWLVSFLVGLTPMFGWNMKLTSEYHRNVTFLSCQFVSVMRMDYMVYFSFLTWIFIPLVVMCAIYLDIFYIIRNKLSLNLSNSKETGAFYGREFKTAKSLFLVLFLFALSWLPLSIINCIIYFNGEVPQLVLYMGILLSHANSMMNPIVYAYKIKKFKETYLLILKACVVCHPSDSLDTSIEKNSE
Procedure, shortened: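 Non-specific binding was defined with 1 µM AB-MECA. Samples were filtered on GF/B and radioactivity was counted. Results are % displacement at the tested concentration, mean ± SEM of four experiments in triplicate.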

[5] = molecular target: Adenosine receptor A2b (Homo sapiens) (UniProt P29275); assay: Antagonist activity at human adenosine A2b receptor expressed in CHO cells expressed in inhibition of NECA-induced cAMP level; set-up: concentration or dose not given beside the values; conditions: concentration not given here
[6] = molecular target: Adenosine receptor A2a (Homo sapiens) (UniProt P29274); assay: Displacement of [3H]ZM241385 from human adenosine A2A receptor expressed in CHO cells at 10 uM; format: cell-based
Procedure, shortened: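 Membranes from CHO cells expressing hA2A (50 µg protein) were incubated with [3H]ZM-241385 1 nM in 50 mM Tris HCl with 10 mM MgCl2, pH 7.4, for 60 min at 4 °C. Non-specific binding was defined with 1 µM ZM-241385. Samples were filtered on GF/B and counted by scintillation. Results are % displacement at the tested concentration, mean ± SEM of four experiments in triplicate.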

[7] = molecular target: T2, Adenosine receptor A1 (Homo sapiens) (UniProt P30542); assay: Displacement of [3H]DPCPX from human adenosine A1 receptor expressed in CHO cells at 10 uM; format: cell-based
T2 sequence (whole entry): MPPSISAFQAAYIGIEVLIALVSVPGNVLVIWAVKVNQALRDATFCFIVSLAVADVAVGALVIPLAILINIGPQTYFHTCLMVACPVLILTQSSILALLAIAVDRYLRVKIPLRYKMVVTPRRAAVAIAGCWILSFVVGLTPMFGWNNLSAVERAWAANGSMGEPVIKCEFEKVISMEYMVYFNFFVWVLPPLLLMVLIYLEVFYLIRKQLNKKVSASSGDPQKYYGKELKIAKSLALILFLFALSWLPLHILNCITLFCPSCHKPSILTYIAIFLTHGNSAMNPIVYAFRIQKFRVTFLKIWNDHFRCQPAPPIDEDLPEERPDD
Procedure, shortened: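 Membranes from CHO cells expressing hA1 (50 µg protein) were incubated with [3H]DPCPX 1 nM in 50 mM Tris HCl pH 7.4 for 120 min at 25 °C. Non-specific binding was defined with 10 µM CHA. Bound ligand was separated by GF/B filtration and counted by scintillation. Results are % displacement of specific binding at the bracketed test concentration, mean ± SEM of four experiments in triplicate.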

[8] = molecular target: T1, Adenosine receptor A3 (Homo sapiens); assay: Displacement of [125I]ABMECA from human adenosine A3 receptor expressed in CHO cells at 10 uM
P2Y purinoceptor 12 = P2Y purinoceptor 12 (Homo sapiens, UniProt Q9H244); assay: Antagonist activity at human recombinant P2Y12 receptor expressed in CHO FlpIn cells assessed as reduction n 2-methylthio-ADP mediated inhibition of forskolin-induced cAMP response element-directed luciferase expression by bright-glo assay; format: functional, cell-based
Procedure, shortened: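 CHO FlpIN cells stably expressing human P2Y12 were transiently transfected with a pCRE-luc reporter. After 24 h they were switched to physiological salt solution and exposed to forskolin 1 µM ± 2-methylthio-ADP 10 nM plus varying antagonist concentrations (DMSO vehicle) for 3.5 h at 37 °C. Luminescence was read after lysis with Bright-Glo. Responses are % of 2-methylthio-ADP response with DMSO only; n=4–8.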

Chain of Adenosine receptor A2a (Homo sapiens) (P29274 whole entry): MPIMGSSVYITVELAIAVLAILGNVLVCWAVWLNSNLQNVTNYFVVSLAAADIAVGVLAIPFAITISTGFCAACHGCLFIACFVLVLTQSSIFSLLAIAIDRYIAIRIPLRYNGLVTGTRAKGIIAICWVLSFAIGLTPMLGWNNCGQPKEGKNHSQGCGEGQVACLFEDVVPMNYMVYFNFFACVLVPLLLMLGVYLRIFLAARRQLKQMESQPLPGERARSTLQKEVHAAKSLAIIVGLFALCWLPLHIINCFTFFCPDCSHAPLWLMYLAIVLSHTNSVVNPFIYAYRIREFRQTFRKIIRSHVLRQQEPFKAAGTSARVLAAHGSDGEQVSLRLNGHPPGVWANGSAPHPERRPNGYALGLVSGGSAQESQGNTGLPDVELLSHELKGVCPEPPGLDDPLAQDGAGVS
Chain of P2Y purinoceptor 12 (Q9H244 whole entry): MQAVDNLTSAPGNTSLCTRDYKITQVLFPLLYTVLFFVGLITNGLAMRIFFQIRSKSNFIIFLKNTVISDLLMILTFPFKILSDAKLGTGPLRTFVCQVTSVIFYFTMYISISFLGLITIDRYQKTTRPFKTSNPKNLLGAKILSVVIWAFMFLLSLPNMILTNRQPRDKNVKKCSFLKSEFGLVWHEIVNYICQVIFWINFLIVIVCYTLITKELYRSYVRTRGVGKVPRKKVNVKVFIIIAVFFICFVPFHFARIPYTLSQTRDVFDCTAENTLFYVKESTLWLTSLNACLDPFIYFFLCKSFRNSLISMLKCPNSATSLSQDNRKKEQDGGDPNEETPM

inhibition [3] | Activity [4] | inhibition [5] | Activity [6] | Activity [7] | Activity [8] | IC50 (P2Y purinoceptor 12) | SMILES | Activity [1] | Activity [2]
– | – | – | – | – | – | – | CSc1nc(N)cc(OS(=O)(=O)c2ccc(C)cc2)n1 | 120% | 96%
– | – | – | – | – | – | – | Nc1cc(OS(=O)(=O)c2ccccc2Cl)nc(SCc2ccccc2Cl)n1 | 92% | 96%
– | – | – | – | – | – | – | CCCCCSc1nc(N)cc(O)n1 | 63% | 100%
– | – | – | – | – | – | – | Nc1cc(=O)[nH]c(SCc2ccccc2Cl)n1 | 88% | 101%
3% | 21% | 8% | 7% | 7% | – | – | CC(C)(C)OC(=O)NCCSc1nc(N)cc(=O)[nH]1 | 40% | 76%
8% | – | 10% | 1% | 4% | 23% | – | CCCCCSc1nc(N)cc(OS(=O)(=O)c2ccccc2Cl)n1 | 58% | 95%
– | – | – | – | – | – | – | Cc1ccc(S(=O)(=O)Oc2cc(N)nc(SCCNC(=O)OC(C)(C)C)n2)cc1 | 75% | 97%
– | – | – | – | – | – | – | CCCCCSc1nc(N)cc(OS(=O)(=O)c2ccc(C)cc2)n1 | 96% | 88%
– | – | – | – | – | – | – | CN(C)c1cccc2c(S(=O)(=O)Oc3cc(N)nc(SCC(F)(F)F)n3)cccc12 | 115% | 104%
– | – | – | – | – | – | – | Cc1ccc(S(=O)(=O)Oc2cc(N)nc(SCC(F)(F)F)n2)cc1 | 105% | 101%
– | – | – | – | – | – | – | O=c1cc(O)nc(SCc2ccccc2Cl)[nH]1 | 97% | 96%
– | – | – | – | – | – | – | CN(C)c1cccc2c(S(=O)(=O)Oc3cc(N)nc(SCc4ccccc4Cl)n3)cccc12 | 96% | 101%
10% | – | 7% | 18% | 3% | 36% | 8.08 µM | Cc1ccc(S(=O)(=O)Oc2cc(N)nc(SCCN)n2)cc1 | 37% | 96%
– | – | – | – | – | – | – | Nc1cc(=O)[nH]c(SC(c2ccccc2)(c2ccccc2)c2ccccc2)n1 | 81% | 100%
5% | 44% | 3% | 1% | 6% | – | – | Cc1ccc(S(=O)(=O)NCCSc2nc(N)cc(=O)[nH]2)cc1 | 51% | 89%
– | – | – | – | – | – | – | O=C(Nc1ccccc1)Nc1cc(=O)[nH]c(SCc2ccccc2Cl)n1 | 91% | 94%
2% | 46% | 4% | 1% | 2% | – | – | Cc1ccc(S(=O)(=O)Oc2cc(N)nc(SCCO)n2)cc1 | 57% | 99%
– | – | – | – | – | – | – | Cc1ccc(S(=O)(=O)Oc2cc(N)nc(SCc3ccccc3Cl)n2)cc1 | 68% | 100%
7% | 47% | 5% | 1% | 48% | – | – | CN(C)c1cccc2c(S(=O)(=O)Oc3cc(N)nc(SCCO)n3)cccc12 | 93% | 100%
– | – | – | – | – | – | – | Cc1ccc(S(=O)(=O)Nc2cc(N)nc(SCCN)n2)cc1 | 91% | 91%
– | – | – | – | – | – | – | Nc1cc(=O)[nH]c(SCCO)n1 | 114% | 99%
– | – | – | – | – | – | – | Nc1cc(OS(=O)(=O)c2ccccc2Cl)nc(SCC(F)(F)F)n1 | 97% | 102%
– | – | – | – | – | – | – | Nc1cc(OS(=O)(=O)c2ccccc2Cl)nc(SCCO)n1 | 110% | 100%
– | – | – | – | – | – | – | CN(C)c1cccc2c(S(=O)(=O)Oc3cc(N)nc(SCCN)n3)cccc12 | 83% | 99%
– | – | – | – | – | – | – | Cn1c(SCc2ccccc2Cl)nc(N)cc1=O | 61% | 88%
– | – | – | – | – | – | – | Nc1cc(OCc2ccccc2Cl)nc(SCc2ccccc2Cl)n1 | 86% | 95%
